Calls of active or inactive are those of the source. The calls are words filed in the database; no cut-off is given here.
Assays:
[1] = system: OVCAR-3; assay: Cytotoxicity against human OVCAR3 cells assessed as growth inhibition at 10 uM after 48 hrs by SRB assay; format: functional, cell-based
How it was run: (§1)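 Single-dose screen run by the NCI Developmental Therapeutics Program (NCI-60). Cells were grown in RPMI 1640 with 5% fetal bovine serum and 2 mM L-glutamine. They were plated at 5000–40 000 cells/well, depending on doubling time. Each line was run in two plates and exposed to 10 μM drug for 48 h at 37 °C, 5% CO2, 100% humidity. Read-out was growth percent.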

[2] = system: OVCAR-5; assay: Cytotoxicity against human OVCAR5 cells assessed as growth inhibition at 10 uM after 48 hrs by SRB assay; format: functional, cell-based; how it was run: as §1
[3] = system: OVCAR-8; assay: Cytotoxicity against human OVCAR8 cells assessed as growth inhibition at 10 uM after 48 hrs by SRB assay; format: functional, cell-based; how it was run: as §1
[4] = system: NCI/ADR-RES; assay: Cytotoxicity against human NCI-ADR-RES cells assessed as growth inhibition at 10 uM after 48 hrs by SRB assay; format: functional, cell-based; how it was run: as §1
[5] = system: ACHN; assay: Cytotoxicity against human ACHN cells assessed as growth inhibition at 10 uM after 48 hrs by SRB assay; format: functional, cell-based
How it was run: (§2)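 NCI DTP 60-cell-line screen run at the NCI. Cells were grown in RPMI 1640 with 5% FBS and 2 mM L-glutamine. They were seeded at 5000–40 000 cells/well depending on doubling time and grown in two plates per line. Each was exposed to a single 10 μM dose for 48 h at 37 °C, 5% CO2, 95% air, 100% humidity. Read-out was percent growth.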

[6] = system: SN12C; assay: Cytotoxicity against human SN12C cells assessed as growth inhibition at 10 uM after 48 hrs by SRB assay; format: functional, cell-based
How it was run: (§3)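 NCI-60 DTP human tumour line screen. Cells grown in RPMI 1640 with 5% fetal bovine serum and 2 mM L-glutamine, plated at 5000–40 000 cells/well according to doubling time. Single dose of 10 μM for 48 h at 37 °C, 5% CO2, 95% air, 100% humidity, two plates per line. Read-out is growth percent.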

[7] = system: TK-10; assay: Cytotoxicity against human TK10 cells assessed as growth inhibition at 10 uM after 48 hrs by SRB assay; format: functional, cell-based; how it was run: as §3
[8] = system: DU-145; assay: Cytotoxicity against human DU145 cells assessed as growth inhibition at 10 uM after 48 hrs by SRB assay; format: functional, cell-based; how it was run: as §2
[9] = system: MCF7; assay: Cytotoxicity against human MCF7 cells assessed as growth inhibition at 10 uM after 48 hrs by SRB assay; format: functional, cell-based; how it was run: as §1
[10] = system: MDA-MB-231; assay: Cytotoxicity against human MDA-MB-231 cells assessed as growth inhibition at 10 uM after 48 hrs by SRB assay; format: functional, cell-based; how it was run: as §1
[11] = system: Hs-578T; assay: Cytotoxicity against human Hs578T cells assessed as growth inhibition at 10 uM after 48 hrs by SRB assay; format: functional, cell-based; how it was run: as §2
[12] = system: NCI-H226; assay: Cytotoxicity against human NCI-H226 cells assessed as growth inhibition at 10 uM after 48 hrs by SRB assay; format: functional, cell-based; how it was run: as §1
[13] = system: NCI-H23; assay: Cytotoxicity against human NCI-H23 cells assessed as growth inhibition at 10 uM after 48 hrs by SRB assay; format: functional, cell-based; how it was run: as §1
[14] = system: NCI-H460; assay: Cytotoxicity against human NCI-H460 cells assessed as growth inhibition at 10 uM after 48 hrs by SRB assay; format: functional, cell-based; how it was run: as §1
[15] = system: NCI-H522; assay: Cytotoxicity against human NCI-H522 cells assessed as growth inhibition at 10 uM after 48 hrs by SRB assay; format: functional, cell-based; how it was run: as §1
[16] = system: HCC 2998; assay: Cytotoxicity against human HCC2998 cells assessed as growth inhibition at 10 uM after 48 hrs by SRB assay; format: functional, cell-based; how it was run: as §2
[17] = system: HCT-116; assay: Cytotoxicity against human HCT116 cells assessed as growth inhibition at 10 uM after 48 hrs by SRB assay; format: functional, cell-based; how it was run: as §2
[18] = system: HT-29; assay: Cytotoxicity against human HT-29 cells assessed as growth inhibition at 10 uM after 48 hrs by SRB assay; format: functional, cell-based; how it was run: as §2
[19] = system: KM12; assay: Cytotoxicity against human KM12 cells assessed as growth inhibition at 10 uM after 48 hrs by SRB assay; format: functional, cell-based; how it was run: as §2
[20] = system: SW-620; assay: Cytotoxicity against human SW620 cells assessed as growth inhibition at 10 uM after 48 hrs by SRB assay; format: functional, cell-based; how it was run: as §3
[21] = Induction of [32P]-labeled 49-mer oligonucleotide duplex DNA 12 with GNC sequence at terminus (unknown origin) interstrand cross-linking at 1 mM after 16 hrs by PAGE in presence of H2O2
How it was run: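 32P-labelled 12a (1.0 μM) annealed with 1.5 equiv of 12b in 10 mM potassium phosphate pH 7 / 100 mM NaCl (65 °C for 3 min, then slow cooling). Duplex incubated with compound (final 1 μM–5 mM), with or without H2O2, in NaCl and potassium phosphate pH 8 at room temperature for 16 h. Quenched in formamide; 20% denaturing PAGE.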

[22] = system: A549; assay: Cytotoxicity against human A549 cells assessed as growth inhibition at 10 uM after 48 hrs by SRB assay; format: functional, cell-based; how it was run: as §2
[23] = system: SR; assay: Cytotoxicity against human SR cells assessed as growth inhibition at 10 uM after 48 hrs by SRB assay; format: functional, cell-based; how it was run: as §3
[24] = system: K562; assay: Cytotoxicity against human K562 cells assessed as growth inhibition at 10 uM after 48 hrs by SRB assay; format: functional, cell-based; how it was run: as §2
[25] = system: CCRF-CEM; assay: Cytotoxicity against human CCRF-CEM cells assessed as growth inhibition at 10 uM after 48 hrs by SRB assay; format: functional, cell-based; how it was run: as §2
[26] = system: NCI-H226; assay: Cytotoxicity against human NCI-H226 cells after 48 hrs by SRB assay; format: functional; settings: NCI-H226, 48 h
How it was run: (§4)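 GI50 from the NCI Developmental Therapeutics Program in vitro human tumor cell screen. Cell lines were maintained in RPMI 1640 with 5% fetal bovine serum and 2 mM L-glutamine. They were seeded at 5000–40 000 cells/well, depending on each line's doubling time, then exposed to drug for 48 h at 37 °C, 5% CO2.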

[27] = system: NCI-H322M; assay: Cytotoxicity against human NCI-H322M cells after 48 hrs by SRB assay; format: functional; how it was run: as §4
[28] = system: A498; assay: Cytotoxicity against human A498 cells after 48 hrs by SRB assay; format: functional; settings: A498, 48 h
How it was run: (§5)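 GI50 was determined in the NCI Developmental Therapeutics Program in vitro 60-line cancer screen. Tumour lines were maintained in RPMI 1640 containing 5% FBS and 2 mM L-glutamine. Cells were inoculated at 5000–40 000 cells/well according to each line's doubling time before drug exposure.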

[29] = Cytotoxicity against human UO31 cells after 48 hrs by SRB assay; format: functional; settings: UO-31, 48 h
How it was run: (§6)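 GI50 from the NCI-60 DTP human tumour line screen. Lines grown in RPMI 1640 with 5% fetal bovine serum and 2 mM L-glutamine, plated at 5000–40 000 cells/well according to doubling time. Incubated 48 h at 37 °C, 5% CO2.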

[30] = system: MCF7; assay: Cytotoxicity against human MCF7 cells after 48 hrs by SRB assay; format: functional; settings: MCF7, 48 h; how it was run: as §5
[31] = system: CCRF-CEM; assay: Cytotoxicity against human CCRF-CEM cells after 48 hrs by SRB assay; format: functional; how it was run: as §5
[32] = system: MOLT-4; assay: Cytotoxicity against human MOLT4 cells after 48 hrs by SRB assay; format: functional; settings: MOLT-4, 48 h; how it was run: as §4
[33] = system: SR; assay: Cytotoxicity against human SR cells after 48 hrs by SRB assay; format: functional; how it was run: as §6

Row | Compound | growth inhibition (GI) [1] | growth inhibition (GI) [2] | growth inhibition (GI) [3] | growth inhibition (GI) [4] | growth inhibition (GI) [5] | growth inhibition (GI) [6] | growth inhibition (GI) [7] | growth inhibition (GI) [8] | growth inhibition (GI) [9] | growth inhibition (GI) [10] | growth inhibition (GI) [11] | growth inhibition (GI) [12] | growth inhibition (GI) [13] | growth inhibition (GI) [14] | growth inhibition (GI) [15] | growth inhibition (GI) [16] | growth inhibition (GI) [17] | growth inhibition (GI) [18] | growth inhibition (GI) [19] | growth inhibition (GI) [20] | further results
1 | CC1(C)OB(c2ccc(N(CCBr)CCBr)cc2)OC1(C)C | Active | Active | Active | Active | Active | Active | Active | Active | Active | Active | Active | Active | Active | Active | Active | Active | Active | Active | Active | Active | Activity [21]: 37%; growth inhibition (GI) [22]: Active; growth inhibition (GI) [23]: Active; growth inhibition (GI) [24]: Active; growth inhibition (GI) [25]: Active
2 | CC1(C)OB(c2ccc(N(CCBr)CCOS(C)(=O)=O)cc2)OC1(C)C | Active | Active | Active | Active | Active | Active | Active | Active | Active | Active | Active | Active | Active | Active | Active | Active | Active | Active | Active | Active | Activity [21]: 37%; growth inhibition (GI) [22]: Active; growth inhibition (GI) [23]: Active; growth inhibition (GI) [24]: Active; growth inhibition (GI) [25]: Active
3 | CC1(C)OB(c2ccc(N(CCCl)CCBr)cc2)OC1(C)C | Active | Active | Active | Active | Active | Active | Active | Active | Active | Active | Active | Active | Active | Active | Active | Active | Active | Active | Active | Active | GI50 [26]: 11.9 µM; GI50 [27]: 32.5 µM; GI50 [28]: 5.87 µM; GI50 [29]: 6.51 µM; GI50 [30]: 5.03 µM; Activity [21]: 37%; growth inhibition (GI) [22]: Active; growth inhibition (GI) [23]: Active; growth inhibition (GI) [24]: Active; growth inhibition (GI) [25]: Active; GI50 [31]: 5.03 µM; GI50 [32]: 3.69 µM; GI50 [33]: 0.66 µM

Source: ChEMBL document CHEMBL3286203, “Reactive oxygen species (ROS) inducible DNA cross-linking agents and their effect on cancer cells and normal lymphocytes” (J Med Chem, 2014)
